Screens: PubChem, several laboratories
Shown are actives, neighbours in structure and some others; about 2.5% of the full set was active somewhere.
TRPC4 block – TRPC4 (mouse) channel inhibition; B-score at 10 µM; actives 0.39% (n = 300,000); Q9QUQ5; HEK293 TRPC4beta/mu-opioid, DAMGO-evoked Fluo4 calcium flux; stronger effect = lower value; AID 2247;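 active means B-score over 3 SD under the library average, no early fluorescence shift, positive overall ratio signal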
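Assay system: HEK293 cells with stable TRPC4beta plus mu-opioid receptor expression; Probe or stimulus: DAMGO in two steps, submaximal then maximal; Dosing: single-point compound dosing; Measured by: Fluo4 calcium-dye fluorescence, kinetic read; Read-out basis: B score from integrated Fluo4 fluorescence ratio.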
Pemphigus Ab inh – blocks pemphigus antibody binding to human desmoglein-3; actives 0.48% (n = 310,000); binding (percent of control), % at 10 µM; P32926; DSG3-coupled beads, scFv-anti-DSG3-GFP binding, flow cytometry; stronger effect = lower value; AID 588358;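 active means binding more than 3 SD below its plate's average and above zero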;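 further: hits lower antibody fragment binding to DSG3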
TRPC6 inh – inhibitors of mouse TRPC6 channel. HEK293-TRPC6, membrane potential dye, ACh-evoked depolarization; stronger effect = lower value. B-score at 10 µM. actives 1.1% (n = 310,000). AID 2553;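 active means B-score under library mean minus 3 SD, initial fluorescence not abnormally high, positive integrated signal ratio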;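 further: B-score derived from integrated fluorescence ratio over the kinetic read; more negative B-score means stronger inhibition of depolarization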
Target sequence (Q61143 whole entry, looked up): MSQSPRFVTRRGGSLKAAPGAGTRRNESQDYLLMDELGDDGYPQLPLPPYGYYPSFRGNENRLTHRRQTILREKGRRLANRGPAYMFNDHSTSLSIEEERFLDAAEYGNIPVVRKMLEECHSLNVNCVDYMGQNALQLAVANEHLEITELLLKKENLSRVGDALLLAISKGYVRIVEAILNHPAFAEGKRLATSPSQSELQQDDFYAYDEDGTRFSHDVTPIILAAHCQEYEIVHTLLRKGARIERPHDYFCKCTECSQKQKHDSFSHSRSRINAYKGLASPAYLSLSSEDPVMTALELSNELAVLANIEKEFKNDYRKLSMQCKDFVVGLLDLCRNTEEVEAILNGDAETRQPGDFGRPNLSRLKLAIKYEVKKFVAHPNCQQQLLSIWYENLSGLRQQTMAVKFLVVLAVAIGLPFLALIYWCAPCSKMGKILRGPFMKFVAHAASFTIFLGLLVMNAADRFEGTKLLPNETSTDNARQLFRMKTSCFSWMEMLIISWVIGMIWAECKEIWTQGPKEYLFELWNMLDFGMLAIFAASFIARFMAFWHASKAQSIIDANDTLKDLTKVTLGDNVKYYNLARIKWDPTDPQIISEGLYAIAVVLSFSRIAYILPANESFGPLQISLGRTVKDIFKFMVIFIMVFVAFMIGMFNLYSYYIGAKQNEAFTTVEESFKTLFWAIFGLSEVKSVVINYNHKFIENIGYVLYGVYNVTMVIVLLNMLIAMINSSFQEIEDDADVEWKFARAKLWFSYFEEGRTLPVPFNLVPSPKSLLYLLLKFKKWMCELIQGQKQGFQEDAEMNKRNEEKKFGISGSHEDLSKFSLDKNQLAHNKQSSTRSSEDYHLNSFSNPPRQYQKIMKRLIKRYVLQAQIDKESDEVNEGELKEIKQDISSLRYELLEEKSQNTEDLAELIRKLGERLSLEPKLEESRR
TRPC4 potent – allosteric potentiators of mouse TRPC4 channel; Q9QUQ5; HEK293 TRPC4beta/mu-opioid, DAMGO EC20, Fluo-4 Ca2+ flux; stronger effect = higher value; B-score at 10 µM; actives 0.42% (n = 310,000); AID 2227;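 active means B-score of calcium response area above 5 SD of library B-scores, with initial fluorescence ratio within 5 SD of library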
TRPC4 act – TRPC4 (mouse) channel activation | Q9QUQ5 | HEK293 TRPC4beta/mu-opioid, Fluo4 calcium fluorescence; stronger effect = higher value | B-score at 10 µM | actives 0.49% (n = 310,000) | AID 2237;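 active means B-score above 5 SD of library B-scores, and initial fluorescence ratio not above library mean plus 5 SD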;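 further: positive B-score marks a calcium rise read as TRPC4 activation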
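Assay system: HEK293 stable line with TRPC4beta plus mu-opioid receptor; schedule: 45 min room-temperature Fluo4 loading, 110 s read; technique: kinetic Fluo4 calcium fluorescence; evaluation: integrated baseline-normalised fluorescence ratio, converted to per-well B score; controls: buffer (low) and maximal DAMGO (high)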
TRPC6 activator – activates the mouse TRPC6 cation channel; HEK293-TRPC6 membrane potential dye fluorescence; stronger effect = higher value; B-score at 10 µM; actives 0.13% (n = 310,000);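 active means B-score of the integrated fluorescence ratio above library mean plus 3 SD, and starting fluorescence ratio within library mean plus 5 SD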;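 further: higher score means more depolarization so channel activation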
TRPC4 spec 2 – second check of whether TRPC6 inhibitors also affect mouse TRPC4 | HEK293 TRPC4/MOR, membrane potential dye fluorescence; channel activated by saturating DAMGO dose | inhibition, % at 10 µM | actives 42% (n = 920) | AID 2776 | shares compounds with TRPC6 inh;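 active means compounds whose fluorescence signal differed from control wells by over 3 SD, either direction, in both duplicate plates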
TRPC4 spec – mouse TRPC4 off-target activity of TRPC6 inhibitors; actives 61% (n = 920); shares compounds with TRPC6 inh; AID 2777; HEK293 TRPC4/mu-opioid, membrane potential fluorescence; activity change, negative = inhibition, % at 10 µM;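 active means rise or fall in signal beyond 3 SD of buffer-only wells in both replicate plates, either sign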;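 further: integrated kinetic ratio of fluorescence range over baseline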
HEK293 MPD ctr 2-1 – second check of TRPC6 inhibitor effects in parental HEK293 cells; parental HEK293 membrane potential dye fluorescence; maximal acetylcholine challenge after compound addition; signal change vs control, % at 10 µM; shares compounds with TRPC6 inh; actives 31% (n = 920);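 active means membrane potential signal moving either way by over 3 SD of the maximum-effect control, in both duplicate plates, meaning non-specific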
HEK293 MPD ctr-1 – checks TRPC6 inhibitor effects in parental HEK293 cells; actives 60% (n = 920); membrane potential signal change, % at 10 µM; parental HEK293 membrane potential dye fluorescence; shares compounds with TRPC6 inh;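 active means membrane potential signal shifting up or down by more than 3 SD of buffer-only wells, on both duplicate plates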
HEK293 MPD ctr-2 – parental HEK293 nonspecific activity of TRPC6 modulators; actives 51% (n = 2,400); membrane potential signal change, % at 10 µM; membrane potential dye fluorescence; shares compounds with TRPC6 inh;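 active means membrane potential signal moves up or down beyond 5 SD from buffer-only wells, on both duplicate plates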
HEK293 MPD ctr 2-2 – second counter-screen for TRPC6 modulators: effect in parental HEK293 cells; inhibition, % at 10 µM; actives 14% (n = 2,400); shares compounds with TRPC6 inh; membrane potential dye fluorescence; after compound, maximal acetylcholine stimulation; AID 488926;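 active means membrane potential signal drops by more than 5 SD from the mean control signal, in both duplicate plates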
TRPC4/MOR mod – selectivity of TRPC6 modulators against mouse TRPC4; percent change from control (negative = decrease, positive = increase), % at 10 µM; HEK293 TRPC4/mu-opioid, membrane potential fluorescence; shares compounds with TRPC6 inh; actives 69% (n = 2,400);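 active means membrane potential signal moved up or down beyond 5 SD of buffer control wells, in both duplicate plates, actives on both sides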
TRPC4/MOR inh 2 – second check of whether TRPC6 modulators also affect mouse TRPC4 | shares compounds with TRPC6 inh | HEK293 TRPC4/mu-opioid, membrane potential dye fluorescence; stimulated with maximal-effect DAMGO | inhibition, % at 10 µM | actives 55% (n = 2,400) | AID 488928;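 active means drop in membrane potential signal beyond 5 SD of the control wells in both duplicate plates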;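 further: TRPC4 counter screen for TRPC6 hits run under conditions tuned for TRPC6 not TRPC4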
TRPC6 block conf – mouse TRPC6 inhibitor confirmation; actives 43% (n = 3,300); inhibition, % at 10 µM; HEK293-TRPC6, membrane potential dye, ACh-evoked depolarization; shares compounds with TRPC6 inh; AID 488960;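 active means fluorescence ratio falls more than 5 SD below the full-stimulation control mean, in both duplicate runs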;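 further: integrated fluorescence ratio of peak minus minimum over baseline after agonist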
TRPC6 act confirm – confirmation of mouse TRPC6 activators; HEK293-TRPC6 membrane potential dye fluorescence, FDSS; activation, % at 10 µM; shares compounds with TRPC6 inh; actives 11% (n = 2,800);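 active means ratio signal rise beyond 5 SD above unstimulated control wells' mean, seen in both duplicate runs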
A number is an active result; n = inactive; x = no result shown.

SMILES	TRPC4 block	Pemphigus Ab inh	TRPC6 inh	TRPC4 potent	TRPC4 act	TRPC6 activator	HEK293 MPD ctr-2	HEK293 MPD ctr 2-2	TRPC4/MOR mod	TRPC4/MOR inh 2	TRPC6 block conf	TRPC6 act confirm	others
c1cc2c(cc1CN1CCNCC1)OCO2	n	n	n	n	n	n	x	x	x	x	x	x
CN(C)CCSC1c2ccccc2CSc2ccccc21 (stereo not drawn)	n	n	-6.2	n	n	n	n	78%	11%	50%	74%	x
CC(C)=CCN1CC[C@@]2(C)c3cc(O)ccc3C[C@@H]1C2C (stereo partly drawn)	x	n	x	x	x	x	x	x	x	x	x	x
Cc1ccc(Cc2c(C)nc3nc(SCC(=O)N4CCC5(CC4)OCCO5)nn3c2C)cc1	n	n	-11	n	n	13	184%	n	32%	38%	46%	152%
S=P(NC1CCCCC1)(N1CC1)N1CC1	n	n	n	n	n	n	x	x	x	x	x	x
O=c1c2ccccc2nc(CNc2ccccc2)n1-c1ccccc1	n	n	n	n	n	n	x	x	x	x	x	x
C[N+]12CCC(CC1)C(C(O)(c1ccccc1)c1cccs1)C2 (stereo not drawn)	n	n	-5.7	n	n	n	n	n	n	n	55%	n
O=C(COc1ccc(Cl)cc1)N(c1ccccc1Cl)C1CN2CCC1CC2 (stereo not drawn)	n	x	-5.3	n	n	n	132%	n	26%	52%	n	x
CN1CCN(CCOC2c3ccccc3CSc3ccc(Cl)cc32)CC1 (stereo not drawn)	n	n	n	n	n	n	x	x	x	x	x	x
CN1CCN(c2ccc3c(c2)S(=O)(=O)c2ccccc2C3=O)CC1	n	n	-5.3	n	n	n	90%	n	-52%	32%	n	n
O=c1cc(CN2CCNCC2)nc2sccn12	n	n	n	n	n	n	x	x	x	x	x	x
Cc1ccc2c(c1)[C@@H]1CN(C)CC[C@@H]1N2C(=O)Nc1cccc(C(F)(F)F)c1	n	n	-5.9	n	n	n	n	n	-14%	47%	n	n
O=C(Cc1ccccc1)NC(Oc1ccccc1Cl)C(Cl)(Cl)Cl (stereo not drawn)	n	n	n	n	n	n	x	x	x	x	x	x
Nc1ccc(Cl)cc1C(=O)c1ccccc1	n	n	n	n	n	n	x	x	x	x	x	x
COC(=O)C1=C(c2ccc(-c3ccccc3)c(F)c2)C[C@@H]2CC[C@H]1N2C(=O)N1CCCC1	x	n	x	x	x	x	x	x	x	x	x	x
C=CCn1c(O)c(C(C)=NC2CCN(Cc3ccccc3)CC2)c(=O)[nH]c1=O	n	n	n	n	n	n	x	x	x	x	x	x
COc1ccc(CCNCc2c(OC)ccc3ccccc23)cc1	n	n	-7	n	n	n	x	x	x	x	65%	x	TRPC4 spec 2=69%;TRPC4 spec=47%;HEK293 MPD ctr 2-1=n;HEK293 MPD ctr-1=24%
CN1CCN(c2cccc3c2C(=O)c2ccccc2C3=O)CC1	n	n	-18	17	n	n	-288%	82%	-53%	72%	80%	n
CCC[N+]12CCC(CC1)C(C(O)(c1ccccc1)c1ccccc1)C2 (stereo not drawn)	n	n	n	n	n	n	x	x	x	x	x	x
C#CC1(O)CCC2C3CCC4=C/C(=N/OCC(=O)NCC(=O)NC(C(=O)O)C(C)C)CC[C@]4(C)C3CC[C@@]21C (stereo partly drawn)	n	n	n	n	n	n	x	x	x	x	x	x
CCCCCSc1cc(OC)c(CCN)cc1OC	n	n	-6.5	n	n	n	n	n	n	59%	40%	n
O=C(c1cccc(C(F)(F)F)c1)C1CCCN(Cc2ncc[nH]2)C1 (stereo not drawn)	n	n	n	n	n	n	x	x	x	x	x	x
OC(c1cccc(Cl)c1)(c1cccc(Cl)c1)C1CN2CCC1CC2 (stereo not drawn)	n	n	-8	n	n	n	n	n	10%	n	70%	n
COC(=O)C1=C(c2cccc(OC)c2OC)C[C@@H]2CC[C@H]1N2C(=O)NC1CC1	n	n	n	n	n	n	x	x	x	x	x	x
O=C(OC1CC2CCC(N2)C1C(=O)O)c1ccccc1 (stereo not drawn)	x	n	x	x	x	x	x	x	x	x	x	x
COc1cc(N2CCOCC2)ccc1/C=C1\C(=O)NC(=O)N(Cc2ccc3c(c2)OCO3)C1=O	n	n	n	n	n	n	x	x	x	x	x	x
COc1cc2c(cc1OC)-c1c(OC)c(OC)cc3c1[C@H](C2)N(C)CC3	n	n	-7.7	n	n	n	-412%	n	-58%	38%	45%	n
Oc1ccc(C(=C(Cl)Cl)c2ccc(O)cc2)cc1	n	x	n	n	n	n	x	x	x	x	x	x
CCn1ccnc1CN1CCCC(C(=O)c2cccc(C(F)(F)F)c2)C1 (stereo not drawn)	n	n	-5.1	n	n	n	n	n	8.0%	65%	62%	x
Cc1cccc(-c2nc3ccc(C(=O)N4CCC5(CC4)OCCO5)cc3nc2-c2cccc(C)c2)c1	n	n	-7.3	n	n	13	n	n	14%	n	79%	116%
